Columns and labels:
HCC827 = test: Antiproliferative activity against human HCC827 cells incubated for 72 hrs by MTT assay; assay type: functional, cell-based; details: HCC827, 72 h
NCI-H1975 [1] = test: Antiproliferative activity against human NCI-H1975 cells incubated for 72 hrs by MTT assay; assay type: functional, cell-based; details: NCI-H1975, 72 h
[2] = molecular target: T1, Epidermal growth factor receptor (Homo sapiens, UniProt P00533); assay type: cell-based, Sf9
[3] = molecular target: Epidermal growth factor receptor (Homo sapiens, UniProt P00533, L858R/T790M); test: biochemical; assay type: cell-based, Sf9
A-431 = test: Antiproliferative activity against human A431 cells incubated for 72 hrs by MTT assay; assay type: functional, cell-based; details: A-431, 72 h
[4] = Antiproliferative activity against NHBE cells incubated for 72 hrs by MTT assay; assay type: ADME, cell-based; details: Homo sapiens
A549 = test: Antiproliferative activity against human A549 cells incubated for 72 hrs by MTT assay; assay type: functional, cell-based; details: A549, 72 h
NCI-H1975 [5] = test: Antitumor activity against human NCI-H1975 cells xenografted in STOCK-Foxn1nu/Nju nude mouse assessed as inhibition of tumor growth at 20 mg/kg/day, po qd for 14 days relative to untreated control; assay type: functional; details: 336 h, read-out: TGI
Method in brief: (§1)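 Female/male unstated; 5–6-week-old nude mice (20–25 g) implanted subcutaneously in the right oxter with 3×10⁶ H1975 cells in 0.1 mL PBS. After 3 days, mice were randomised into groups and dosed orally once daily for 14 days at 10, 20 or 50 mg/kg; controls received oral 25% PEG-400. Tumour volume was taken as A×B²/2. Body weight and mortality were monitored. Tumours were weighed at sacrifice. n = 5.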

Mus musculus [6] = test: Toxicity in human NCI-H1975 cells xenografted STOCK-Foxn1nu/Nju nude mouse assessed as body weight loss 10 to 50 mg/kg/day, po qd for 14 days relative to untreated control; assay type: organism-based; details: in vivo, 336 h
Method in brief: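 Body weight was tracked over 14 days of once-daily oral dosing at 10, 20 or 50 mg/kg, against 25% PEG-400 vehicle. Mice were nude (STOCK-Foxn1nu/Nju, 5–6 weeks, 20–25 g) carrying s.c. H1975 xenografts (3×10⁶ cells in PBS). Dosing started three days after implant. n = 5, mean ±SD.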

[7] = system: Epidermal growth factor receptor (Homo sapiens), P00533 [L858R,T790M]; test: Inhibition of EGFR L858R/T790M mutant phosphorylation in human NCI-H1975 cells assessed as reduction in ERK phosphorylation at 0.2 to 5 uM by Western blotting assay; assay type: cell-based
Method in brief: (§2)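 H1975 and A431 cells were treated and then lysed. Lysates were cleared at 12,000 g, 15 min, 4 °C. 50 µg protein was run on 8–12% SDS-PAGE and transferred to PVDF. Membranes were blocked in 5% skim milk, then probed for EGFR, p-EGFR, AKT, p-AKT, ERK, p-ERK and actin. Detection was by ECL. Band IOD was normalized to actin.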

[8] = system: Epidermal growth factor receptor (Homo sapiens), P00533 [L858R,T790M]; test: Inhibition of EGFR L858R/T790M mutant phosphorylation in human NCI-H1975 cells at 0.2 to 5 uM by Western blotting assay; assay type: cell-based; method in brief: as §2
[9] = molecular target: T1, Epidermal growth factor receptor; test: Inhibition of wild type EGFR phosphorylation in human A431 cells at 0.2 to 5 uM by Western blotting assay; assay type: cell-based; method in brief: as §2
NCI-H1975 [10] = test: Antitumor activity against human NCI-H1975 cells xenografted in STOCK-Foxn1nu/Nju nude mouse assessed as inhibition of tumor growth at 50 mg/kg/day, po qd for 14 days relative to untreated control; assay type: functional; details: 336 h, read-out: TGI
Method in brief: (§3)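 Nude mice (STOCK-Foxn1nu/Nju, 5–6 weeks, 20–25 g) were given s.c. 3×10⁶ H1975 cells in 0.1 mL PBS in the right oxter. Dosing began three days after implant, with random allocation to groups. Doses were 10, 20 or 50 mg/kg, oral, once daily for 14 days; vehicle controls got oral 25% PEG-400. Tumor volume was taken as A×B²/2 from perpendicular diameters. Tumors were excised and weighed at the end. n = 5, mean ±SD.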

Mus musculus [11] = test: Toxicity in human NCI-H1975 cells xenografted STOCK-Foxn1nu/Nju nude mouse assessed as drug tolerability 10 to 50 mg/kg/day, po qd for 14 days relative to untreated control; assay type: organism-based; details: in vivo, 336 h; method in brief: as §1
NCI-H1975 [12] = test: Antitumor activity against human NCI-H1975 cells xenografted in STOCK-Foxn1nu/Nju nude mouse assessed as inhibition of tumor growth at 10 to 50 mg/kg/day, po qd for 14 days relative to untreated control; assay type: functional, organism-based; method in brief: as §3
[13] = molecular target: T1, Epidermal growth factor receptor; test: Inhibition of wild type EGFR phosphorylation in human A431 cells assessed as reduction in ERK phosphorylation at 0.2 to 5 uM by Western blotting assay; assay type: cell-based; method in brief: as §2
[14] = system: Epidermal growth factor receptor (Homo sapiens), P00533 [L858R,T790M]; test: Inhibition of EGFR L858R/T790M mutant phosphorylation in human NCI-H1975 cells at 5 uM by Western blotting assay; assay type: cell-based; method in brief: as §2
NCI-H1975 [15] = test: Antitumor activity against human NCI-H1975 cells xenografted in STOCK-Foxn1nu/Nju nude mouse assessed as inhibition of tumor growth at 10 mg/kg/day, po qd for 14 days relative to untreated control; assay type: functional; details: 336 h, read-out: TGI; method in brief: as §3
[16] = molecular target: T1, Epidermal growth factor receptor; test: Inhibition of wild type EGFR phosphorylation in human A431 cells assessed as reduction in AKT phosphorylation at 0.2 to 5 uM by Western blotting assay; assay type: cell-based; method in brief: as §2
[17] = system: Epidermal growth factor receptor (Homo sapiens), P00533 [L858R,T790M]; test: Inhibition of EGFR L858R/T790M mutant phosphorylation in human NCI-H1975 cells assessed as reduction in AKT phosphorylation at 0.2 to 5 uM by Western blotting assay; assay type: cell-based; method in brief: as §2
Mus musculus [18] = test: Toxicity in human NCI-H1975 cells xenografted STOCK-Foxn1nu/Nju nude mouse assessed as mouse mortality 10 to 50 mg/kg/day, po qd for 14 days relative to untreated control; assay type: organism-based; details: in vivo, 336 h; method in brief: as §1

T1 sequence (P00533 whole entry): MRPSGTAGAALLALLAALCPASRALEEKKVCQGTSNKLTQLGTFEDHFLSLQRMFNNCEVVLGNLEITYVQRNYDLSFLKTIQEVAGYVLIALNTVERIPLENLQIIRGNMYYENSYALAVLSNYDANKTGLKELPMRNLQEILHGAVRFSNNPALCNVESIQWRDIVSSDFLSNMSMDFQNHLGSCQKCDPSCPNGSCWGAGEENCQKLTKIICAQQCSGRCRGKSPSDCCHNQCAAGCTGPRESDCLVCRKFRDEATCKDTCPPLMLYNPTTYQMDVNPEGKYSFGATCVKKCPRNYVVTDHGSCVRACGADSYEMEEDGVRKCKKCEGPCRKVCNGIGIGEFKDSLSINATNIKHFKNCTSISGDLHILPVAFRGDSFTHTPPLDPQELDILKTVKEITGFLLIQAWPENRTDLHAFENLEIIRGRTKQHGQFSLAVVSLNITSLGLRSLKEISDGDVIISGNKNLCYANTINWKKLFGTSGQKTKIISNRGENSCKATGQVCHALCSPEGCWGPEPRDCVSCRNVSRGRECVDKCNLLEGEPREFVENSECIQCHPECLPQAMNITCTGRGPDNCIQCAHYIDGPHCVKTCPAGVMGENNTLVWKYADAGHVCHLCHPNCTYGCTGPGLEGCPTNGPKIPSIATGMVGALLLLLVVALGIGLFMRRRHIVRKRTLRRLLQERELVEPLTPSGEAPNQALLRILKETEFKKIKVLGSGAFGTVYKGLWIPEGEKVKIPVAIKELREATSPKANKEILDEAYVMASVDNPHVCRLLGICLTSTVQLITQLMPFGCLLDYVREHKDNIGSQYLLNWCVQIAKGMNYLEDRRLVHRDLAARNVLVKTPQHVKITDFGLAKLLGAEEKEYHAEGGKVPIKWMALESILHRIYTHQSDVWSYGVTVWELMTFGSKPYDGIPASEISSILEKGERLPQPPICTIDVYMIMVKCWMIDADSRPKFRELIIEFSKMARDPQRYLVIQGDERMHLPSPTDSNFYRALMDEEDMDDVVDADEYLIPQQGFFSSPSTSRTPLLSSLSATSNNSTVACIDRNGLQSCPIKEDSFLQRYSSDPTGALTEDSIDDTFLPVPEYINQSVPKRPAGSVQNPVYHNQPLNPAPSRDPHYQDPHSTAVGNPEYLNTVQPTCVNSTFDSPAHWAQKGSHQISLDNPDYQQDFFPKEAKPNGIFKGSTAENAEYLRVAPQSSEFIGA
Epidermal growth factor receptor (Homo sapiens), P00533 [L858R,T790M], sequence (P00533 whole entry T790M/L858R, looked up): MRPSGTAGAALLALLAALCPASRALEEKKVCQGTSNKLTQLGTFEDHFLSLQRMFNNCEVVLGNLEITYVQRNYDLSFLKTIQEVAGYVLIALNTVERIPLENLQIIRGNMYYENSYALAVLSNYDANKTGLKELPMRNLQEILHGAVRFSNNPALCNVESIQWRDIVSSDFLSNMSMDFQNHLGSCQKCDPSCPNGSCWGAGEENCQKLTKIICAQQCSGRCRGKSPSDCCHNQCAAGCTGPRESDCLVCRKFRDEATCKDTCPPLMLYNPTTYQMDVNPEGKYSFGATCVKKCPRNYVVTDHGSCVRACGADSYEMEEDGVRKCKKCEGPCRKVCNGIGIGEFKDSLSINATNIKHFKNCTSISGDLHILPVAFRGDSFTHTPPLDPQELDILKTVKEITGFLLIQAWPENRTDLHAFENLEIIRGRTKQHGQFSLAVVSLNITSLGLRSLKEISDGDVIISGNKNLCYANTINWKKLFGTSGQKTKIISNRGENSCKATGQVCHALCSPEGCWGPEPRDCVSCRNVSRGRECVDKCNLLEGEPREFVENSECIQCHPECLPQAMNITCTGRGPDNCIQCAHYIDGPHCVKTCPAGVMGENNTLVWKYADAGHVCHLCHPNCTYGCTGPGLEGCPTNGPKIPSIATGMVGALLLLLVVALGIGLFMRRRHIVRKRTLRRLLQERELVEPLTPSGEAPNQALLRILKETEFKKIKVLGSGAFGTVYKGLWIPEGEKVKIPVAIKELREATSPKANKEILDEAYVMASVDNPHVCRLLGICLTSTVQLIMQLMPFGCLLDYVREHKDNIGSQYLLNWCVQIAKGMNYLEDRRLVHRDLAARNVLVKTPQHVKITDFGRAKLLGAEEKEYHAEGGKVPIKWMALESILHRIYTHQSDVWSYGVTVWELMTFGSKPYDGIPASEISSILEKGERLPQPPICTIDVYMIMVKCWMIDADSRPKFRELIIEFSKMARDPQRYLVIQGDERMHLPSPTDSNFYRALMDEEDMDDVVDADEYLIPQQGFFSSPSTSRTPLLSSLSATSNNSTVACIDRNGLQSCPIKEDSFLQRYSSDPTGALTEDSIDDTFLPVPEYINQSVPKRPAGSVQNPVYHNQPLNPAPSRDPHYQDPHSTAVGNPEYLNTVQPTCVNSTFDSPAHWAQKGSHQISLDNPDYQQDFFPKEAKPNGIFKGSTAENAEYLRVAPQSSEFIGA
Epidermal growth factor receptor (Homo sapiens, UniProt P00533, L858R/T790M), sequence (P00533 25-1210 T790M/L858R limits assumed): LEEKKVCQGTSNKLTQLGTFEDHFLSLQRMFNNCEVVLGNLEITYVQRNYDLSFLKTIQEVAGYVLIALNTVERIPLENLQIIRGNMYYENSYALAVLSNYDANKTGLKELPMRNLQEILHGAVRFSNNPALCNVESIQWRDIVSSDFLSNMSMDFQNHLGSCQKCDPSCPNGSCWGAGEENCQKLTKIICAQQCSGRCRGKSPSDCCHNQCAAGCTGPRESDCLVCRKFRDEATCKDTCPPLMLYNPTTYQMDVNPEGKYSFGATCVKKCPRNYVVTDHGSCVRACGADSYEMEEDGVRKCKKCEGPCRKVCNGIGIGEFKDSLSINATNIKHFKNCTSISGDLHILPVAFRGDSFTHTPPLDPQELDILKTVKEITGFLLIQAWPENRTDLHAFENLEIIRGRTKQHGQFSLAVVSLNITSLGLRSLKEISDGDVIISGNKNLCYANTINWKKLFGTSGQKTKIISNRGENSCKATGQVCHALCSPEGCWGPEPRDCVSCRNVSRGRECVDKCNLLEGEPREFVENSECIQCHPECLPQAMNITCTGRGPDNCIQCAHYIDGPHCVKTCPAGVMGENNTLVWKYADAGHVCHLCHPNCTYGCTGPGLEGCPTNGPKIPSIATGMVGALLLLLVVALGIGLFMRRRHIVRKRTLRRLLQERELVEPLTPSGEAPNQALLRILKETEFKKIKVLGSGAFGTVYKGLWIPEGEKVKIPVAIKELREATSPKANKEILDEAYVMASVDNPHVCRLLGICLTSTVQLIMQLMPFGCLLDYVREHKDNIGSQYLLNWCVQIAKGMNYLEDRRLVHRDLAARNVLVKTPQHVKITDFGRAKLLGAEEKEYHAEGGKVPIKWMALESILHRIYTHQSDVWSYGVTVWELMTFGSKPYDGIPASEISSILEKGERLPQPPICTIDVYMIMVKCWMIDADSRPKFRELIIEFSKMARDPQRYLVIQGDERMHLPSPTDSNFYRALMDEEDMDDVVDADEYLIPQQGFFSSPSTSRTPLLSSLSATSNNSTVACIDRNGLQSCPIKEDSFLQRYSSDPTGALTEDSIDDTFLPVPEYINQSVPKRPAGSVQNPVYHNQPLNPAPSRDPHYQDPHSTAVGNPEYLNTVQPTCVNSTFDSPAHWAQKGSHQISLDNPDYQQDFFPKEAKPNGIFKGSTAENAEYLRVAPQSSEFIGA

| SMILES | IC50 (HCC827) | IC50 (NCI-H1975 [1]) | IC50 [2] | IC50 [3] | IC50 (A-431) | IC50 [4] | IC50 (A549) | other results |
| --- | --- | --- | --- | --- | --- | --- | --- | --- |
| C=CC(=O)Nc1cccc(Nc2nc(Nc3ccc(CN4CCOCC4)cc3OC)ncc2Cl)c1 | 52 nM | 287 nM | > 500 nM | 17 nM | 2060 nM | 28800 nM | 16600 nM |  |
| C=CC(=O)Nc1cc(Nc2nccc(-c3cn(C)c4ccccc34)n2)c(OC)cc1N(C)CCN(C)C [OSIMERTINIB] |  |  |  |  |  |  |  | inhibition in vivo at 20 mg/kg/day (NCI-H1975 [5]): 98.8% |
| C=CC(=O)Nc1cccc(Nc2nc(Nc3ccc(CN4CCOCC4)cc3)ncc2Cl)c1 | 44 nM | 37 nM |  |  | 382 nM | > 40000 nM | 4450 nM | Activity (Mus musculus [6]): < 5%; inhibition [7]: Dose-dependent effect; inhibition [8]: Dose-dependent effect; inhibition (INH) [9]: Dose-dependent effect; inhibition in vivo at 50 mg/kg/day (NCI-H1975 [10]): 64.6%; Activity (Mus musculus [11]): Non-Toxic; TGI (NCI-H1975 [12]): Dose-dependent effect; inhibition (INH) [13]: Dose-dependent effect; inhibition [14]: 100%; inhibition in vivo at 10 mg/kg/day (NCI-H1975 [15]): 39%; inhibition (INH) [16]: Dose-dependent effect; inhibition in vivo at 20 mg/kg/day (NCI-H1975 [5]): 45.3%; inhibition [17]: Dose-dependent effect; Activity (Mus musculus [18]): Non-Toxic |
| C=CC(=O)Nc1cccc(Nc2nc(Nc3ccc(OCCN4CCOCC4)cc3)ncc2Cl)c1 | 43 nM | 215 nM | 961 nM | 94.7 nM | 385 nM | 31500 nM | 5710 nM |  |
| C=CC(=O)Nc1cccc(Nc2nc(Nc3ccc(N4CCN(C(C)=O)CC4)cc3OC)ncc2C(F)(F)F)c1 [ROCILETINIB] | 31 nM | 299 nM |  |  |  | > 40000 nM | 3240 nM | inhibition in vivo at 50 mg/kg/day (NCI-H1975 [10]): 70.2% |
| C=CC(=O)Nc1ccccc1Nc1nc(Nc2ccc(OCC(=O)N3CCOCC3)cc2)ncc1Cl | 418 nM | 132 nM | 143 nM | 24.8 nM | 42 nM | 39500 nM | 2650 nM |  |
| C=CC(=O)Nc1ccccc1Nc1nc(Nc2ccc(NC(=O)CN3CCOCC3)cc2)ncc1Cl | 491 nM | 128 nM | 592 nM | 21.7 nM | 104 nM | 21600 nM | 5110 nM |  |
| C=CC(=O)Nc1cccc(Oc2nc(Nc3ccc(CC(=O)N4CCOCC4)cc3)ncc2Cl)c1 | 48 nM | 296 nM | 996 nM | 101 nM | 2190 nM | > 40000 nM | 2940 nM |  |
| C=CC(=O)Nc1cccc(Nc2nc(Nc3ccc(CC(=O)N4CCOCC4)cc3)ncc2Cl)c1 | 58 nM | 256 nM | < 500 nM | 96.6 nM | 760 nM | 22000 nM | 1660 nM |  |
| C=CC(=O)Nc1ccccc1Nc1nc(Nc2ccc(OCCCN3CCOCC3)cc2)ncc1Cl | 587 nM | 217 nM | 767 nM | 21.5 nM | 584 nM | > 40000 nM | 4740 nM |  |
| C=CC(=O)Nc1ccccc1Nc1nc(Nc2ccc(OCCN3CCOCC3)cc2)ncc1Cl | 524 nM | 240 nM |  |  | 478 nM | > 40000 nM | 4700 nM |  |
| C=CC(=O)Nc1cccc(Nc2nc(Nc3ccc(CN4CCOCC4)cc3)ncc2F)c1 | 41 nM | 609 nM | 500 nM | 80.8 nM | 444 nM | 22700 nM | 4460 nM |  |
| C=CC(=O)Nc1cccc(Nc2nc(Nc3ccc(OCCN4CCOCC4)c(Cl)c3)ncc2Cl)c1 | 57 nM | 500 nM | > 1000 nM | > 100 nM | 870 nM | 22400 nM | 14000 nM |  |
| C=CC(=O)Nc1ccccc1Nc1nc(Nc2ccc(CN3CCOCC3)cc2)ncc1Cl | 995 nM | 104 nM | > 800 nM | 15.3 nM | 112 nM | > 40000 nM | 2640 nM |  |
